Measured values from ChEMBL document CHEMBL1124493, “Synthesis and tumor uptake of 5-82Br- and 5-131I-labeled 5-halo-1-(2-fluoro-2-deoxy-beta-D-ribofuranosyl)uracils” (J Med Chem, 1989).

Tests used:
Mus musculus [1] = assay: Biodistribution of intravenously injected [131I]-labeled compound in blood of BDF1 female mice bearing subcutaneous Lewis lung carcinoma after 1 hours; format: ADME, organism-based; conditions: in vivo, iv
In short: (§1)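 Female BDF1 mice bearing subcutaneous Lewis lung carcinoma received a single intravenous dose of 0.5-1.8 μg of the 131I-labeled nucleoside (55-110 kBq). They were sacrificed at set times, and tissues were weighed wet and γ-counted. Activity is expressed as percent of injected dose per gram of wet tissue, given as mean ± standard deviation for six animals.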

Mus musculus [2] = assay: Biodistribution of intravenously injected [131I]-labeled compound in blood of BDF1 female mice bearing subcutaneous Lewis lung carcinoma after 2 hours; format: ADME, organism-based; conditions: in vivo, iv; in short: as §1
Mus musculus [3] = assay: Biodistribution of intravenously injected [131I]-labeled compound in gut of BDF1 female mice bearing subcutaneous Lewis lung carcinoma after 1 hours; format: ADME, organism-based; conditions: in vivo, iv; in short: as §1
Mus musculus [4] = assay: Biodistribution of intravenously injected [131I]-labeled compound in gut of BDF1 female mice bearing subcutaneous Lewis lung carcinoma after 8 hours; format: ADME, organism-based; conditions: in vivo, iv; in short: as §1
Mus musculus [5] = assay: Biodistribution of intravenously injected [131I]-labeled compound in heart of BDF1 female mice bearing subcutaneous Lewis lung carcinoma after 8 hours; format: ADME, organism-based; conditions: in vivo, iv; in short: as §1
Mus musculus [6] = assay: Biodistribution of intravenously injected [131I]-labeled compound in heart of BDF1 female mice bearing subcutaneous Lewis lung carcinoma after 1 hours; format: ADME, organism-based; conditions: in vivo, iv; in short: as §1
Mus musculus [7] = assay: Biodistribution of intravenously injected [131I]-labeled compound in kidney of BDF1 female mice bearing subcutaneous Lewis lung carcinoma after 1 hours; format: ADME, organism-based; conditions: in vivo, iv; in short: as §1
Mus musculus [8] = assay: Biodistribution of intravenously injected [131I]-labeled compound in kidney of BDF1 female mice bearing subcutaneous Lewis lung carcinoma after 4 hours; format: ADME, organism-based; conditions: in vivo, iv; in short: as §1
Mus musculus [9] = assay: Biodistribution of intravenously injected [131I]-labeled compound in lung of BDF1 female mice bearing subcutaneous Lewis lung carcinoma after 24 hours; format: ADME, organism-based; conditions: in vivo, iv; in short: as §1
Mus musculus [10] = assay: Biodistribution of intravenously injected [131I]-labeled compound in liver of BDF1 female mice bearing subcutaneous Lewis lung carcinoma after 1 hours; format: ADME, organism-based; conditions: in vivo, iv; in short: as §1
Mus musculus [11] = assay: Biodistribution of intravenously injected [131I]-labeled compound in skin of BDF1 female mice bearing subcutaneous Lewis lung carcinoma after 8 hours; format: ADME, organism-based, Zone of skin; conditions: in vivo, iv
In short: (§2)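 Female BDF1 mice with subcutaneous Lewis lung carcinoma given i.v. 0.5-1.8 μg of 131I-labeled nucleoside (55-110 kBq). Killed at set times. Tissues weighed wet and γ-counted. Radioactivity expressed as percent injected dose per gram wet tissue, mean ± SD of six animals.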

Mus musculus [12] = assay: Biodistribution of intravenously injected [131I]-labeled compound in spleen of BDF1 female mice bearing subcutaneous Lewis lung carcinoma after 0.25 hours; format: ADME, organism-based; conditions: in vivo, iv; in short: as §2
Mus musculus [13] = assay: Biodistribution of intravenously injected [131I]-labeled compound in stomach of BDF1 female mice bearing subcutaneous Lewis lung carcinoma after 8 hours; format: ADME, organism-based; conditions: in vivo, iv; in short: as §2
Mus musculus [14] = species: Mus musculus; assay: Urinary [131I]- compound observed in BDF1 female mice bearing lewis lung tumor after 24 hr of injected [131I]-compound; format: functional, tissue-based; conditions: Urine
Mus musculus [15] = species: Mus musculus; assay: Urinary [131I]5-iodouracil observed in BDF1 female mice bearing lewis lung tumor after 2-3 h of injected [131I]-compound; format: functional, tissue-based; conditions: Urine
Mus musculus [16] = species: Mus musculus; assay: Urinary iodide observed in BDF1 female mice bearing lewis lung tumor after 2-3 hr of injected [131I]-compound; format: functional, tissue-based; conditions: Urine
Mus musculus [17] = species: Mus musculus; assay: Urinary iodide observed in BDF1 female mice bearing lewis lung tumor after 24 hr of injected [131I]-compound; format: functional, tissue-based; conditions: Urine
Mus musculus [18] = assay: Biodistribution of intravenously injected [131I]-labeled compound in tumor of BDF1 female mice bearing subcutaneous Lewis lung carcinoma after 8 hours; format: ADME, organism-based; conditions: in vivo, iv; in short: as §2
Mus musculus [19] = assay: Biodistribution of intravenously injected [131I]-labeled compound in tumor of BDF1 female mice bearing subcutaneous Lewis lung carcinoma after 0.25 hours; format: ADME, organism-based; conditions: in vivo, iv; in short: as §2
Mus musculus [20] = assay: Biodistribution of intravenously injected [131I]-labeled compound in blood of BDF1 female mice bearing subcutaneous Lewis lung carcinoma after 0.50 hours; format: ADME, organism-based; conditions: in vivo, iv, 0.5 h; in short: as §1
Mus musculus [21] = species: Mus musculus; assay: Other urinary compounds observed in BDF1 female mice bearing lewis lung tumor after 24 hr of injected [131I]-compound; format: functional, tissue-based; conditions: Urine
Mus musculus [22] = assay: Biodistribution of intravenously injected [82Br]-labeled compound in tumor of BDF1 female mice bearing subcutaneous Lewis lung carcinoma after 1 hours; format: ADME, organism-based; conditions: in vivo, iv
Mus musculus [23] = assay: Biodistribution of intravenously injected [82Br]-labeled compound in spleen of BDF1 female mice bearing subcutaneous Lewis lung carcinoma after 0.50 hours; format: ADME, organism-based; conditions: in vivo, iv, 0.5 h
In short: (§3)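 Female BDF1 mice with subcutaneous Lewis lung carcinoma given an iv injection of [82Br]-labelled nucleoside, 47-130 μg carrying 20-60 kBq 82Br. Tissues were excised, weighed wet and γ-counted. Values are percent injected dose per gram of wet tissue, mean ± standard deviation of six animals, with organ-to-tumour ratios derived.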

Mus musculus [24] = assay: Biodistribution of intravenously injected [82Br]-labeled compound in bone of BDF1 female mice bearing subcutaneous Lewis lung carcinoma after 4 hours; format: ADME, organism-based, Bone element; conditions: in vivo, iv
In short: (§4)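 82Br-labeled nucleoside given intravenously to female BDF1 mice bearing subcutaneous Lewis lung carcinoma, at 47-130 μg carrying 20-60 kBq. Mice sacrificed at each time point. Wet-weighed tissues γ-counted. Values are percent injected dose per gram wet tissue, mean ± SD, n = 6.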

Mus musculus [25] = assay: Biodistribution of intravenously injected [82Br]-labeled compound in bone of BDF1 female mice bearing subcutaneous Lewis lung carcinoma after 8 hours; format: ADME, organism-based, Bone element; conditions: in vivo, iv; in short: as §4
Mus musculus [26] = assay: Biodistribution of intravenously injected [82Br]-labeled compound in kidney of BDF1 female mice bearing subcutaneous Lewis lung carcinoma after 1 hours; format: ADME, organism-based; conditions: in vivo, iv; in short: as §3
Mus musculus [27] = assay: Biodistribution of intravenously injected [82Br]-labeled compound in kidney of BDF1 female mice bearing subcutaneous Lewis lung carcinoma after 24 hours; format: ADME, organism-based; conditions: in vivo, iv; in short: as §3
Mus musculus [28] = assay: Biodistribution of intravenously injected [82Br]-labeled compound in liver of BDF1 female mice bearing subcutaneous Lewis lung carcinoma after 0.50 hours; format: ADME, organism-based; conditions: in vivo, iv, 0.5 h; in short: as §3
Mus musculus [29] = assay: Biodistribution of intravenously injected [82Br]-labeled compound in blood of BDF1 female mice bearing subcutaneous Lewis lung carcinoma after 1 hours; format: ADME, organism-based; conditions: in vivo, iv; in short: as §4
Mus musculus [30] = assay: Biodistribution of intravenously injected [82Br]-labeled compound in lung of BDF1 female mice bearing subcutaneous Lewis lung carcinoma after 24 hours; format: ADME, organism-based; conditions: in vivo, iv; in short: as §3
Mus musculus [31] = assay: Biodistribution of intravenously injected [82Br]-labeled compound in muscle of BDF1 female mice bearing subcutaneous Lewis lung carcinoma after 2 hours; format: ADME, organism-based, Muscle tissue; conditions: in vivo, iv; in short: as §3
Mus musculus [32] = assay: Biodistribution of intravenously injected [82Br]-labeled compound in liver of BDF1 female mice bearing subcutaneous Lewis lung carcinoma after 2 hours; format: ADME, organism-based; conditions: in vivo, iv; in short: as §3
Mus musculus [33] = assay: Biodistribution of intravenously injected [82Br]-labeled compound in liver of BDF1 female mice bearing subcutaneous Lewis lung carcinoma after 24 hours; format: ADME, organism-based; conditions: in vivo, iv; in short: as §3
Mus musculus [34] = assay: Biodistribution of intravenously injected [82Br]-labeled compound in blood of BDF1 female mice bearing subcutaneous Lewis lung carcinoma after 0.25 hours; format: ADME, organism-based; conditions: in vivo, iv; in short: as §4

Compound O=c1[nH]c(=O)n([C@@H]2O[C@H](CO)[C@@H](O)[C@H]2F)cc1I has an Injected dose/g (Mus musculus [1]) of 13.3%, an Injected dose/g (Mus musculus [2]) of 8.9% and an Injected dose/g (Mus musculus [3]) of 2.5%. It also gave an Injected dose/g (Mus musculus [4]) of 1.3%, an Injected dose/g (Mus musculus [5]) of 1.6% and an Injected dose/g (Mus musculus [6]) of 5.8%. The Injected dose/g (Mus musculus [7]) was 12%, the Injected dose/g (Mus musculus [8]) was 7.3% and the Injected dose/g (Mus musculus [9]) was 0.1%. It also gave an Injected dose/g (Mus musculus [10]) of 3.6%, an Injected dose/g (Mus musculus [11]) of 2.1% and an Injected dose/g (Mus musculus [12]) of 3.2%. It also gave an Injected dose/g (Mus musculus [13]) of 5.3%, a Radioactive constituents (Mus musculus [14]) of 37.4% and a Radioactive constituents (Mus musculus [15]) of 0%. The Radioactive constituents (Mus musculus [16]) was 13.7%, the Radioactive constituents (Mus musculus [17]) was 62.6% and the Injected dose/g (Mus musculus [18]) was 1.9%. The Injected dose/g (Mus musculus [19]) was 4.9%, the Injected dose/g (Mus musculus [20]) was 16% and the Radioactive constituents (Mus musculus [21]) was 0%.

For O=c1[nH]c(=O)n([C@H]2O[C@@H](CO)[C@H](O)[C@H]2F)cc1Br, the Injected dose/g (Mus musculus [22]) was 0.67%, the Injected dose/g (Mus musculus [23]) was 0.59% and the Injected dose/g (Mus musculus [24]) was 0.17%. For the same compound, the Injected dose/g (Mus musculus [25]) was 0.23%, the Injected dose/g (Mus musculus [26]) was 1.12% and the Injected dose/g (Mus musculus [27]) was 0.36%. The Injected dose/g (Mus musculus [28]) was 0.65%, the Injected dose/g (Mus musculus [29]) was 0.78% and the Injected dose/g (Mus musculus [30]) was 0.35%. For the same compound, the Injected dose/g (Mus musculus [31]) was 0.19%, the Injected dose/g (Mus musculus [32]) was 0.32% and the Injected dose/g (Mus musculus [33]) was 0.18%. The Injected dose/g (Mus musculus [34]) was 2.68%.
